Legend:
SMMC-7721 = assay: Antiproliferative activity against human SMMC7721 cells after 24 hrs by MTT assay; assay type: functional, cell-based; settings: SMMC-7721, 24 h
How it was run: (§1)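 Cells grown at 37 °C in humidified 5% CO2 with benzylpenicillin and streptomycin. Compounds came from 0.01 mol/L DMSO stocks and were tested at eight two-fold dilutions in triplicate, with medium-only controls, for 24 h. MTT absorbance was read at 570 nm. Survival = A_treatment/A_control × 100. IC50 is the concentration giving 50% viability inhibition, as the mean of two separate experiments.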

HepG2 = assay: Antiproliferative activity against human HepG2 cells after 24 hrs by MTT assay; assay type: functional, cell-based; settings: HepG2, 24 h
How it was run: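 Tetrazolium MTT viability test; cells exposed to compound 24 h, absorbance read at 570 nm. Survival ratio = A treated / A control × 100%; IC50 is the concentration giving 50% loss of viability. Eight concentrations in two-fold dilutions, triplicate wells, mean of two separate experiments. Compounds dissolved in DMSO (0.01 mol/L stock); control wells received medium only.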

BGC-823 = assay: Antiproliferative activity against human BGC823 cells after 24 hrs by MTT assay; assay type: functional, cell-based; settings: BGC-823, 24 h; how it was run: as §1
MCF7 = assay: Antiproliferative activity against human MCF7 cells after 24 hrs by MTT assay; assay type: functional, cell-based; settings: MCF7, 24 h; how it was run: as §1
[1] = tested on: Heps hepatoma (Mus musculus); assay: Antitumor activity against murine Heps hepatoma cells transplanted in Kunming mouse assessed as tumor growth inhibition at 20 mg/kg, iv administered 24 hrs after tumor implantation one dose per two day for total of four treatment measured after 24 hrs last postdose relative to control
Mus musculus = assay: Toxicity in Kunming mouse xenografted with human HepG2 cells assessed as change in body weight at 20 mg/kg, iv administered 24 hrs after tumor implantation one dose per two day for total of four treatment measured after 24 hrs last postdose (reference value: 20.90 +/- 1.29 g); settings: in vivo

SMILES | IC50 (SMMC-7721) | IC50 (HepG2) | IC50 (BGC-823) | IC50 (MCF7) | inhibition in vivo at 20 mg/kg [1] | Activity (Mus musculus)
CC(C)=CCC12OC(C)(C)C3CC(C=C4C(=O)c5cc(O)ccc5OC431)C2=O (configuration not stated) | 20 µM | 12.3 µM | 32.5 µM | 20.6 µM |  | 
CC(C)=CCC12OC(C)(C)C3CC(C=C4C(=O)c5ccc(O)cc5OC431)C2=O (configuration not stated) | 12.3 µM | 23.4 µM | 17.6 µM | 12.4 µM |  | 
CC(C)=CCC12OC(C)(C)C3CC(C=C4C(=O)c5cccc(O)c5OC431)C2=O (configuration not stated) | 11.7 µM | 14.3 µM | 19.3 µM | 19.4 µM |  | 
CC(C)=CCC[C@]1(C)C=Cc2c(O)c3c(c(CC=C(C)C)c2O1)O[C@]12C(=C[C@@H]4C[C@H]1C(C)(C)O[C@@]2(C/C=C(/C)C(=O)O)C4=O)C3=O [GAMBOGIC ACID] | 3.2 µM |  | 2.35 µM | 2.19 µM | 45.3% | 27.6 g
